# Most compounds without a hit are left out; they make up all but 1.1% or so of the library.
# MT1-MMP act inh – blocks activation of human MT1-MMP; HT1080 RFP-PRO-GFP cells, GFP/RFP ratio fluorescence, overnight; percent of plate control window, DMSO zero; GFP/RFP ratio change, % at 20 µM; 360,000 compounds, 0.061% hits;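 active means GFP/RFP ratio change of at least 30% with cell ATP level not reduced by more than half and red fluorescence within 50% of control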
#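 Test system: HT1080 cells expressing an RFP-PRO-GFP fluorescent reporter construct / Compound dosing: single-point 20 µM compound, 1% DMSO / Schedule: cells overnight before dosing, compound overnight, 37 °C, 5% CO2 / Evaluation: GFP/RFP fluorescence ratio / Control set: DMSO and RFP-L50D-GFP cell wells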
# DAGLB inh – diacylglycerol lipase beta (human) inhibition; Q8NCG7; HEK293T DAGLB membrane lysate, EnzChek fluorogenic substrate; inhibition, % at 5.17 µM; 340,000 compounds, 0.059% hits; AID 504411; in the data active means inhibition above about 34%;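 further: 0% = enzyme with vehicle and 100% = wells lacking enzyme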
# NR2E3 ag-1 – activates human NR2E3 receptor. Q9Y5X4. CHO-S Gal4-NCOR/VP16-NR2E3 two-hybrid, luciferase. inhibition of corepressor binding, % at 3.98 µM. 360,000 compounds, 0.35% hits. AID 602229;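 active means inhibition above the mean of all tested compounds plus 3 SD, cut at about 70% in these data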;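 further: 0% = DMSO with NR2E3 transfected cells and 100% = cells lacking NR2E3 construct; higher means lower luciferase signal from less NR2E3 corepressor binding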
# Target sequence (Q9Y5X4 whole entry, looked up, the tested form may be a part): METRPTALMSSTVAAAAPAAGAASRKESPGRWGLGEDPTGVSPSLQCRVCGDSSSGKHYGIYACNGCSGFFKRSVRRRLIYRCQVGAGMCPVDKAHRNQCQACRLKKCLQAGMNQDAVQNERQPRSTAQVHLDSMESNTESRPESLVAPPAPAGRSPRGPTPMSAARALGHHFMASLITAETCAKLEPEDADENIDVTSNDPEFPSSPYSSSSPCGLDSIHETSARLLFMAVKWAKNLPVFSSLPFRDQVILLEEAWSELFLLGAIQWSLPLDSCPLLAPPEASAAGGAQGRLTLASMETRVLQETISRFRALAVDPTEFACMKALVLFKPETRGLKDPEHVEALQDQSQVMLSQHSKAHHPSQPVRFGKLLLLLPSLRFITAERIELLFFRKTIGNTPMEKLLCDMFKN
# Vif inh – inhibitors of HIV Vif; inhibition, % at 7.49 µM; 340,000 compounds, 0.35% hits; HEK293T cells, Vif self-association by quenched fluorescence, imaging, 24 h; in the data active means inhibition above about 50%, passing the limit was not always enough
# HCV core dimer – HCV core protein dimerization inhibition; TR-FRET GST/Flag-core106 dimerization, 1536-well; inhibition, % at 5 µM; 300,000 compounds, 0.33% hits;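 active means inhibition above the mean of all tested compounds plus 3 SD, set per screening campaign, cut at about 45% in these data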
#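 Assay system: tagged HCV core106 pair (GST and Flag); medium: KF-containing HEPES buffer, pH 7.45, DTT, CHAPS, BSA; also added: Eu donor and XL665 acceptor anti-tag antibodies; dosing: 5 µM single dose; timing: compound-protein-antibody incubation 4 h at 22.5 °C; signal: TR-FRET 671 and 617 nm emission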
# NR2E3 ag-2 – NR2E3 (human) agonism | Q9Y5X4 | GST-NR2E3/biotin-RetCOR TR-FRET, 1536-well | inhibition of corepressor binding, % at 4.78 µM | 320,000 compounds, 0.12% hits | AID 2300;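 active means percent inhibition above the cutoff of mean plus 3 SD of all tested compounds, set per screening campaign, cut at about 20% in these data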;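 further: 0% = DMSO wells and 100% = biotin wells as full block of FRET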
#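 Assay system: NR2E3–RetCOR corepressor complex. Quantity: 1.35 nM GST-NR2E3. Buffer or medium: pH 7.5 Tris-based buffer. Reagent: biotinylated RetCOR corepressor at 7 nM final. Schedule: 5 h at 4 °C. Detection: TR-FRET, emission read at 617 and 671 nm. Replicates: one well per compound, singlicate testing.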
# NR2E3 agonist cf – confirmation of human NR2E3 nuclear receptor agonists; shares compounds with NR2E3 ag-2; cell-free NR2E3 corepressor release, TR-FRET, 5 h; activation (reported as inhibition), % at 3.98 µM; 360 compounds, 39% hits; in the data active means activation above about 20%
# PPARg-NCOR2 ag – counter-screen for NR2E3 agonists: human PPARgamma-NCOR2 interaction agonists. inhibition, % at 3.98 µM. shares compounds with NR2E3 ag-2. TR-FRET PPARg-NCOR2 coregulator interaction, biochemical. AID 504787. 360 compounds, 45% hits; in the data active means inhibition above about 20%;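 further: 0% = DMSO vehicle and 100% = wells without protein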
# The depositor's hits bear a star; nt = no result shown.
SMILES,MT1-MMP act inh,DAGLB inh,NR2E3 ag-1,Vif inh,HCV core dimer,NR2E3 ag-2,NR2E3 agonist cf,PPARg-NCOR2 ag
CC(C)(C)c1nnc2sc(SCC(=O)c3ccccc3)nn2c1=O,6.4,-2.7,-0.1,-1.4,-3.8,2.9,nt,nt
O=C(O)C(Cc1ccccc1)N1C(=O)/C(=C/C=C/c2ccco2)SC1=S (stereo unspecified),-4.5,10.6,-23.3,-14.5,nt,nt,nt,nt
C/C=C/c1ccc(OCCCNC)c(OC)c1,-2.6,-0.6,-15.8,2.3,-5.5,-3.9,nt,nt
Cc1cc(-c2ccc(Cl)cc2)c(C#N)c(N)n1,-1.1,2.5,-32.9,-0.7,26.3,38.9*,26.3*,25.7*
O=[N+]([O-])C(/C=C(/Cl)[N+](=O)[O-])=C(N1CCCCC1)N1CCCCC1,13.1,3.7,14.0,-2.8,-0.3,-3.3,nt,nt
COc1ccc(Cl)cc1C(=O)Nc1ccc(NC(C)=O)cc1,2.0,1.3,-29.7,-2.1,1.4,-0.4,nt,nt
CCc1cccc(NC(=O)CCCCCC2NC(=O)NC2C)c1 (stereo unspecified),2.0,1.4,-7.1,0.7,3.0,86.0*,90.3*,91.7*
CC1(Cc2ccc(Cl)cc2)C(=O)Nc2ccc(S(=O)(=O)NC3CCCCC3)cc21 (stereo unspecified),-6.3,nt,-21.8,-6.7,nt,nt,nt,nt
Cc1nn(CC(=O)NCc2ccccc2)c(C)c1[N+](=O)[O-],0.6,-1.7,-5.1,5.1,-4.7,1.7,nt,nt
O=S(=O)(Nc1nc2cc3c(cc2nc1Cl)OCCO3)c1ccccc1,0.3,1.0,-16.7,-2.2,0.3,29.9*,11.3,13.5
S=c1[nH]c2ccccc2n2cccc12,-1.1,0.6,-13.0,-9.6,55.4*,29.3*,7.8,7.5
CCOC(=O)C1=C[C@@H](C(C)C)N(S(=O)(=O)c2ccc(C)cc2)[C@H]1c1ccc(C(F)(F)F)cc1,-4.0,nt,-16.6,nt,nt,nt,nt,nt
Cc1ccc(NC(=O)CCCCCC2NC(=O)NC2C)cc1 (stereo unspecified),-0.2,-0.8,-18.7,5.7,1.9,86.8*,90.5*,91.6*
CC1(C(=O)Nc2ccc3c(c2)OCCO3)CN(S(C)(=O)=O)CC(=O)N1CCc1ccccc1F (stereo unspecified),-0.1,nt,nt,nt,nt,nt,nt,nt
CC1NC(=O)NC1CCCCCC(=O)Nc1ccc(F)c(Cl)c1 (stereo unspecified),4.0,0.6,-4.4,-4.9,-5.3,90.0*,88.2*,91.0*
O=C(Nc1ccc(N2CCOCC2)c(Cl)c1)c1cc2ccccc2o1,0.4,-2.2,-99.7,91.6*,2.7,-0.5,nt,nt
O=C(COc1cccc(Cl)c1)Nc1ccc2c(c1)CCC2,3.6,-21.7,11.3,104.6*,11.7,5.7,nt,nt
COCCn1c(N)c(C(=O)NCC2CCCO2)c2nc3ccccc3nc21 (stereo unspecified),-10.2,0.3,-6.7,-4.9,8.4,35.6*,-2.6,6.4
COc1ccc(/C=N/NC(=O)CN2CCSCC2)cc1C,2.9,-0.8,-12.9,0.7,4.2,2.1,nt,nt
CC(C)C(NC(=O)c1ccccc1NC(=O)C(C)(C)C)C(=O)N1CCOCC1 (stereo unspecified),3.7,-0.9,-24.6,69.1*,nt,nt,nt,nt
CC(=O)Nc1cccc(C(=O)OCC(=O)N(c2ccccc2)C2CCS(=O)(=O)C2)c1 (stereo unspecified),-2.3,2.4,-1.9,0.6,nt,nt,nt,nt
COc1cccc(N2CCN(C(=O)CSc3ccc(F)cc3)CC2)c1,2.5,-2.9,-15.8,-1.8,0.1,4.3,nt,nt
CCc1nnc(NC(=O)C2Cc3ccccc3CN2S(=O)(=O)c2cccs2)s1 (stereo unspecified),-0.8,-0.3,-20.8,7.7,59.2*,0.4,nt,nt
CC(C)(C)c1nnc2sc(SC/C(O)=C(\C#N)c3nc4ccccc4[nH]3)nn2c1=O,-5.6,0.8,-21.2,-0.5,59.9*,-0.9,nt,nt
COc1ccc(C2=NCCn3nc4cc(OC)ccc4c32)cc1,0.3,-2.7,-29.6,-5.6,4.6,2.4,nt,nt
SMILES,MT1-MMP act inh,DAGLB inh,NR2E3 ag-1,Vif inh,HCV core dimer,NR2E3 ag-2,NR2E3 agonist cf,PPARg-NCOR2 ag
COC(=O)c1ccc(NC(=O)CSc2nncn2-c2ccccn2)cc1,-0.1,-1.5,-11.8,4.6,7.4,1.1,nt,nt
CCS(=O)(=O)N1CCC(C(=O)O)CC1,2.7,-2.0,-7.6,-2.2,-4.5,0.2,nt,nt
O=C(COC(=O)CN1C(=O)C2CC=CCC2C1=O)Nc1cccc([N+](=O)[O-])c1 (stereo unspecified),1.8,1.7,-18.3,nt,nt,nt,nt,nt
O=C(NCCO)Nc1ccc2nsnc2c1,-1.5,-2.7,25.6,-1.9,-0.1,-2.6,nt,nt
COCCNC(=O)c1cc(-c2ccccn2)nc2ccc(S(=O)(=O)N3CCC(C)CC3)cc12,-3.4,-4.0,10.1,-3.7,-2.2,20.4*,-9.2,6.6
COC(=O)c1cccc(CSc2nc(-c3ccccc3)c(C#N)c(=O)[nH]2)c1,1.5,11.2,-10.7,0.2,16.7,8.0,nt,nt
CCOC(=O)c1c(C)[nH]c(C)c1S(=O)(=O)N(C)CC(=O)Nc1ccccc1F,-9.8,1.5,-13.9,0.6,-3.0,4.3,nt,nt
O=C(NC1CCCCC1)c1nc(-c2c(F)cccc2F)oc1-c1ccccc1,-4.1,nt,nt,nt,nt,nt,nt,nt
COc1cccc(CNC(=O)CCCn2c(=S)[nH]c3cc4c(cc3c2=O)OCO4)c1,0.1,0.5,-1.6,-15.3,6.1,26.2*,31.3*,35.9*
O=C(C1=C(O)C(=O)N(CCCn2ccnc2)C1c1ccccc1)c1ccco1 (stereo unspecified),-2.3,-1.6,-8.1,-11.8,-3.3,31.6*,5.7,-1.4
CCc1c(C(=O)O)[nH]c2ccc(Br)cc12,5.8,8.2,-1.7,-5.8,13.3,43.5*,40.7*,30.2*
Nc1c(S(=O)(=O)c2cccc(Cl)c2)c2nc3ccccc3nc2n1/N=C/c1ccc(O)c(O)c1,nt,nt,nt,nt,70.6*,5.4,nt,nt
